Each compound was assayed on Neutrophil (assay: Antiinflammatory activity in human neutrophils assessed as fMLP-induced superoxide release after 5 mins by spectrometry).
Assay type: functional, cell-based
In short: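 Neutrophils isolated from venous blood of healthy volunteers (20–35 years) by double-gradient Ficoll–Hypaque centrifugation, with hypotonic lysis of red cells. Cells at 1 × 10^6 cells/mL pretreated with test agents (100 µmol/L) at 37 °C for 5 min. Then stimulated with fMLP (1 µmol/L) with ferricytochrome c (0.5 mg/mL). Extracellular O2•– read continuously at 550 nm. Inhibition % = [(control−resting)−(compound−resting)]/(control−resting) × 100.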
With `CC(c1ccccc1)c1ccc(O)c(C(C)c2ccccc2)c1` (centres undefined) the IC50 was > 100 µM. For `CC(C)=CCOc1ccc(/C=C/CO)cc1` [EVOFOLIN C], the IC50 was 9.64 µM. `Cn1c(=O)c2c(c3ccccc31)O[C@]1(C)C[C@@H]3c4c(c5ccccc5[nH]c4=O)OC(C)(C)[C@H]3[C@H]2C1` was tested, and the IC50 was > 100 µM. `COc1cc2ccc(=O)oc2cc1OC` [SCOPARONE] was tested, and the IC50 was > 100 µM. Compound `CC(C)=CCc1cc(/C=C/CO)ccc1O` has an IC50 of 75.1 µM. For `COc1cc(/C=C/CO)ccc1OCC=C(C)C`, the IC50 was > 100 µM. `CC(C)(O)[C@H](O)COc1ccc(/C=C/CO)cc1` was tested, and the IC50 was 32.5 µM. With `COc1c2ccoc2nc2c(OC)cccc12` [GAMMA-FAGARINE] the IC50 was > 100 µM. In the case of `COc1cc([C@H]2Oc3c(OC)cc(/C=C/C=O)cc3[C@@H]2CO)cc(OC)c1O`, the IC50 is reported as 19.3 µM. `COc1cc([C@H]2Oc3c(OC)cc(/C=C/C=O)cc3[C@@H]2CO)ccc1O` showed an IC50 of 31.9 µM. In the case of `Cn1c(=O)c2c(c3ccccc31)OC(C)(C)[C@@H]1[C@@H]2C[C@]2(C)C[C@H]1c1c(c3ccccc3n(C)c1=O)O2` [PARAENSIDIMERIN C], the IC50 is reported as > 100 µM. `COc1cc2ccc(=O)oc2c(OC)c1OC` [FRAXIDIN METHYL ETHER] gave an IC50 of 47.1 µM. For `COc1cc2oc(=O)ccc2cc1O` [ISOSCOPOLETIN], the IC50 was 77.5 µM. `C[C@H](c1ccccc1)c1cccc([C@@H](C)c2ccccc2)c1O` was tested, and the IC50 was > 100 µM. `Cn1c(=O)c2c(c3ccccc31)OC(C)(C)C=C2` was tested, and the IC50 was 4.28 µM. `COc1cc(C=O)cc(OC)c1O` [SYRINGALDEHYDE] was tested, and the IC50 was > 100 µM. Work on `COc1c2[nH]c3occc3c(OC)c-2ccc1=O` [HAPLOPINE] yielded an IC50 of 57.3 µM. `COc1cc([C@@H]2Oc3c(OC)cc(/C=C/CO)cc3[C@H]2CO)cc(OC)c1O` was tested, and the IC50 was 11.8 µM. For `CC(C)Cc1ccc(C(C)C(=O)O)cc1` (centres undefined) [IBUPROFEN], the IC50 was 32.5 µM.

— ChEMBL document CHEMBL1141277, “New phenylpropenoids, bis(1-phenylethyl)phenols, bisquinolinone alkaloid, and anti-inflammatory constituents from Zanthoxylum integrifoliolum” (J Nat Prod, 2007)
